Reference: ChEMBL document CHEMBL3272035, “(Vinylaryloxy)acetic acids. A new class of diuretic agents. 1. (Diacylvinylaryloxy)acetic acids” (J Med Chem, 1976)

Key:
Canis familiaris [1] = assay: Diuretic activity in mongrel dog anesthetized with sodium pentobarbital assessed as urine K+ level at 10 mg/kg, iv measured after 15 to 45 mins post dose (reference value: 5 to 104 uequiv/min); assay type: functional, Canis lupus familiaris
Canis familiaris [2] = assay: Diuretic activity in mongrel dog anesthetized with sodium pentobarbital assessed as urine volume at 10 mg/kg, iv measured after 15 to 45 mins post dose (reference value: 1 to 4 ml/min); assay type: functional, Canis lupus familiaris
Canis familiaris [3] = assay: Diuretic activity in mongrel dog anesthetized with sodium pentobarbital assessed as urine Na+ level at 10 mg/kg, iv measured after 15 to 45 mins post dose (reference value: 4 to 82 uequiv/min); assay type: functional, Canis lupus familiaris
Canis familiaris [4] = assay: Diuretic activity in mongrel dog anesthetized with sodium pentobarbital assessed as urine K+ level at 1 mg/kg, iv measured after 15 to 45 mins post dose (reference value: 5 to 104 uequiv/min); assay type: functional, Canis lupus familiaris
Canis familiaris [5] = assay: Diuretic activity in mongrel dog anesthetized with sodium pentobarbital assessed as urine Na+ level at 1 mg/kg, iv measured after 15 to 45 mins post dose (reference value: 4 to 82 uequiv/min); assay type: functional, Canis lupus familiaris
Canis familiaris [6] = assay: Diuretic activity in mongrel dog anesthetized with sodium pentobarbital assessed as urine volume at 1 mg/kg, iv measured after 15 to 45 mins post dose (reference value: 1 to 4 ml/min); assay type: functional, Canis lupus familiaris
Canis familiaris [7] = assay: Diuretic activity in mongrel dog anesthetized with sodium pentobarbital assessed as urine Cl- level at 1 mg/kg, iv measured after 15 to 45 mins post dose (reference value: 2 to 64 uequiv/min); assay type: functional, Canis lupus familiaris
Canis familiaris [8] = assay: Diuretic activity in mongrel dog anesthetized with sodium pentobarbital assessed as urine volume at 25 mg/kg, iv measured after 15 to 45 mins post dose (reference value: 1 to 4 ml/min); assay type: functional, Canis lupus familiaris
Canis familiaris [9] = assay: Diuretic activity in mongrel dog anesthetized with sodium pentobarbital assessed as urine K+ level at 25 mg/kg, iv measured after 15 to 45 mins post dose (reference value: 5 to 104 uequiv/min); assay type: functional, Canis lupus familiaris
Canis familiaris [10] = assay: Diuretic activity in mongrel dog anesthetized with sodium pentobarbital assessed as urine Na+ level at 25 mg/kg, iv measured after 15 to 45 mins post dose (reference value: 4 to 82 uequiv/min); assay type: functional, Canis lupus familiaris
Canis familiaris [11] = assay: Diuretic activity in mongrel dog anesthetized with sodium pentobarbital assessed as urine Cl- level at 10 mg/kg, iv measured after 15 to 45 mins post dose (reference value: 2 to 64 uequiv/min); assay type: functional, Canis lupus familiaris
Canis familiaris [12] = assay: Diuretic activity in mongrel dog assessed as urine Na+ level per 6 hrs at 1.27 mg/kg, po as gelatin capsules relative to control
Canis familiaris [13] = assay: Diuretic activity in mongrel dog anesthetized with sodium pentobarbital assessed as urine volume at 0.1 mg/kg, iv measured after 15 to 45 mins post dose (reference value: 1 to 4 ml/min); assay type: functional, Canis lupus familiaris
Canis familiaris [14] = assay: Diuretic activity in mongrel trained conscious dog assessed as urine Na+ level per 6 hrs at 0.4 mg/kg, po as gelatin capsules relative to control
Canis familiaris [15] = assay: Diuretic activity in mongrel dog anesthetized with sodium pentobarbital assessed as urine K+ level at 0.1 mg/kg, iv measured after 15 to 45 mins post dose (reference value: 5 to 104 uequiv/min); assay type: functional, Canis lupus familiaris
Canis familiaris [16] = assay: Diuretic activity in mongrel dog anesthetized with sodium pentobarbital assessed as urine Cl- level at 0.1 mg/kg, iv measured after 15 to 45 mins post dose (reference value: 2 to 64 uequiv/min); assay type: functional, Canis lupus familiaris
Canis familiaris [17] = assay: Diuretic activity in mongrel dog assessed as urine Cl- level per 6 hrs at 1.27 mg/kg, po as gelatin capsules relative to control
Canis familiaris [18] = assay: Diuretic activity in mongrel dog anesthetized with sodium pentobarbital assessed as urine Na+ level at 0.1 mg/kg, iv measured after 15 to 45 mins post dose (reference value: 4 to 82 uequiv/min); assay type: functional, Canis lupus familiaris
Canis familiaris [19] = assay: Diuretic activity in mongrel dog […] assessed as urine volume per 6 hrs at 1.27 mg/kg, po as gelatin capsules relative to control; assay type: functional, Canis lupus familiaris
Method in brief: (§1)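 Conscious trained female mongrel dogs (8–10 kg), fasted overnight after 100 ml water the day before. On test day 250 ml water orally, then 500 ml 1 h later. Bladder emptied 1 h afterwards and compound or placebo given in gelatin capsules. Voided urine from metabolism cages pooled with catheter urine at 6 h; volume and Na+, K+, Cl− measured; geometric means.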

Canis familiaris [20] = assay: Diuretic activity in mongrel trained conscious dog assessed as urine K+ level per 6 hrs at 0.4 mg/kg, po as gelatin capsules relative to control
Canis familiaris [21] = assay: Diuretic activity in mongrel trained conscious dog assessed as urine volume per 6 hrs at 0.4 mg/kg, po as gelatin capsules relative to control
Canis familiaris [22] = assay: Diuretic activity in mongrel dog assessed as urine K+ level per 6 hrs at 1.27 mg/kg, po as gelatin capsules relative to control
Canis familiaris [23] = assay: Diuretic activity in mongrel trained conscious dog assessed as urine Cl- level per 6 hrs at 0.4 mg/kg, po as gelatin capsules relative to control
Canis familiaris [24] = assay: Diuretic activity in mongrel trained conscious dog assessed as urine Na+ level per 6 hrs at 1 mg/kg, po as gelatin capsules relative to control
Canis familiaris [25] = assay: Diuretic activity in mongrel dog assessed as urine volume per 6 hrs at 1 mg/kg, po as gelatin capsules relative to control
Canis familiaris [26] = assay: Diuretic activity in mongrel dog assessed as urine K+ level per 6 hrs at 1 mg/kg, po as gelatin capsules relative to control
Canis familiaris [27] = assay: Diuretic activity in mongrel dog […] assessed as urine Cl- level per 6 hrs at 3 mg/kg, po as gelatin capsules relative to control; assay type: functional, Canis lupus familiaris; method in brief: as §1
[28] = Half life of the compound in DMF-phosphate buffer at pH 7.4 at 25 degC assessed as SH binding in presence of mercaptoacetic acid; assay type: physicochemical; conditions: DMF-phosphate buffer with mercaptoacetic acid
Method in brief: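 Minutes for half of a standard amount of compound to react with excess mercaptoacetic acid in DMF-phosphate buffer, pH 7.4, 25°.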

Canis familiaris [29] = assay: Diuretic activity in mongrel dog […] assessed as urine volume per 6 hrs at 3 mg/kg, po as gelatin capsules relative to control; assay type: functional, Canis lupus familiaris; method in brief: as §1
Canis familiaris [30] = assay: Diuretic activity in mongrel dog assessed as urine Cl- level per 6 hrs at 1 mg/kg, po as gelatin capsules relative to control
Canis familiaris [31] = assay: Diuretic activity in mongrel dog […] assessed as urine Na+ level per 6 hrs at 3 mg/kg, po as gelatin capsules relative to control; assay type: functional, Canis lupus familiaris; method in brief: as §1
Canis familiaris [32] = assay: Diuretic activity in mongrel dog […] assessed as urine K+ level per 6 hrs at 3 mg/kg, po as gelatin capsules relative to control; assay type: functional, Canis lupus familiaris; method in brief: as §1

| Compound | Activity (Canis familiaris [1]) [uEq/min] | Activity (Canis familiaris [2]) [mL/min] | Activity (Canis familiaris [3]) [uEq/min] | Activity (Canis familiaris [4]) [uEq/min] | Activity (Canis familiaris [5]) [uEq/min] | Activity (Canis familiaris [6]) [mL/min] | Activity (Canis familiaris [7]) [uEq/min] | other results |
| --- | --- | --- | --- | --- | --- | --- | --- | --- |
| CC(=O)C(=Cc1ccc(OCC(=O)O)cc1)C(C)=O | 106 | 4 | 336 | – | – | – | – | – |
| CC(=O)C(=Cc1ccc(OCC(=O)O)cc1Cl)C(C)=O | – | – | – | 232 | 1318 | 11 | – | – |
| CC(=O)C(=Cc1ccc(OC(C)C(=O)O)c(Cl)c1Cl)C(C)=O (stereo unspecified) | – | – | – | 71 | 847 | 8 | – | – |
| CCC(=O)/C(=C/c1ccc(OCC(=O)O)c(Cl)c1Cl)C(C)=O | – | – | – | 13 | 2025 | 16 | 1936 | – |
| CCC(=O)C(=Cc1ccc(OCC(=O)O)c(Cl)c1Cl)C(=O)CC | – | – | – | 68 | 676 | 7 | – | – |
| CC(=O)C(=Cc1ccc(OCC(=O)O)c(C)c1C)C(C)=O | – | – | – | 58 | – | – | – | – |
| CC(=O)C(=Cc1ccc(OCC(=O)O)c2ccccc12)C(C)=O | – | – | – | 104 | 393 | 4 | – | – |
| CC(=O)C(=Cc1cc(OCC(=O)O)ccc1Cl)C(C)=O | – | – | – | – | – | – | – | Activity (Canis familiaris [8]): 1 mL/min |
| CC(=O)C(=Cc1cc(Cl)ccc1OCC(=O)O)C(C)=O | 20 | 2 | 94 | – | – | – | – | – |
| CC(=O)C(=Cc1cc(Cl)cc(Cl)c1OCC(=O)O)C(C)=O | – | – | – | – | – | – | – | Activity (Canis familiaris [9]): 50 uEq/min; Activity (Canis familiaris [8]): 3 mL/min; Activity (Canis familiaris [10]): 244 uEq/min |
| CC(=O)/C(=C\c1ccc(OCC(=O)O)c(Cl)c1Cl)C(=O)c1ccccc1 | 105 | 6 | 583 | – | – | – | – | – |
| O=C(O)COc1ccc(C=C2C(=O)c3ccccc3C2=O)c(Cl)c1Cl | 44 | 2 | 118 | – | – | – | – | Activity (Canis familiaris [11]): 29 uEq/min |
| O=C(O)COc1ccc(C=C2C(=O)C=CC2=O)c(Cl)c1Cl | 94 | 4 | 213 | – | – | – | – | – |
| CSC(c1ccc(OCC(=O)O)c(Cl)c1Cl)C(C(C)=O)C(C)=O (stereo unspecified) | – | – | – | 78 | 571 | 6 | 565 | – |
| CC(=O)C(C(C)=O)C(SCCO)c1ccc(OCC(=O)O)c(Cl)c1Cl (stereo unspecified) | – | – | – | 80 | 405 | 5 | 447 | – |
| CC(=O)C(C(C)=O)C(SCC(=O)O)c1ccc(OCC(=O)O)c(Cl)c1Cl (stereo unspecified) | – | – | – | 178 | 1569 | 4 | 1628 | Activity (Canis familiaris [12]): 27 milliequivalent; Activity (Canis familiaris [13]): 13 mL/min; Activity (Canis familiaris [14]): 7 milliequivalent; Activity (Canis familiaris [15]): 173 uEq/min; Activity (Canis familiaris [16]): 1991 uEq/min; Activity (Canis familiaris [17]): 34 milliequivalent; Activity (Canis familiaris [18]): 1424 uEq/min; Activity (Canis familiaris [19]): 750 mL; Activity (Canis familiaris [20]): 3 milliequivalent; Activity (Canis familiaris [21]): 575 mL; Activity (Canis familiaris [22]): 6 milliequivalent; Activity (Canis familiaris [23]): 8 milliequivalent |
| CC(=O)C(C(C)=O)C(Sc1ccccc1C(=O)O)c1ccc(OCC(=O)O)c(Cl)c1Cl (stereo unspecified) | – | – | – | 124 | 802 | 7 | 913 | – |
| CC(=O)C(Cc1ccc(OCC(=O)O)c(Cl)c1Cl)C(C)=O | 35 | 3 | 198 | – | – | – | – | Activity (Canis familiaris [11]): 241 uEq/min |
| CC(=O)C(=Cc1ccc(OCC(=O)O)c(Cl)c1Cl)C(C)=O | – | – | – | 104 | – | 19 | – | Activity (Canis familiaris [24]): 30 milliequivalent; Activity (Canis familiaris [13]): 9 mL/min; Activity (Canis familiaris [15]): 87 uEq/min; Activity (Canis familiaris [25]): 492 mL; Activity (Canis familiaris [18]): 984 uEq/min; Activity (Canis familiaris [20]): 6 milliequivalent; Activity (Canis familiaris [21]): 762 mL; Activity (Canis familiaris [26]): 7 milliequivalent |
| C=C(CC)C(=O)c1ccc(OCC(=O)O)c(Cl)c1Cl [ETHACRYNIC ACID] | 194 | 22 | 2989 | 52 | 188 | 6 | 244 | Activity (Canis familiaris [24]): 21 milliequivalent; Activity (Canis familiaris [27]): 42 milliequivalent; half-life [28]: < 1 min; Activity (Canis familiaris [25]): 560 mL; Activity (Canis familiaris [29]): 571 mL; Activity (Canis familiaris [30]): 26 milliequivalent; Activity (Canis familiaris [31]): 37 milliequivalent; Activity (Canis familiaris [32]): 7 milliequivalent; Activity (Canis familiaris [26]): 5 milliequivalent; Activity (Canis familiaris [11]): 3324 uEq/min |
